Screens from PubChem.
Most compounds without a hit are left out; they make up all but 1.8% or so of the library.
GalR3 antagonist: human GalR3 antagonism; AID 651719; inhibition, % at 3 µM; O60755; 360,000 tested, 0.44% active; HEK293 GalR3-CNG cAMP membrane potential fluorescence; galR3 body fused to GalR1 C-terminus;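 active = inhibition above the screen-wide average plus 3 SD, cut at about 13% in these data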;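 also: forskolin and galanin both at EC90 stimulate the cells; cAMP rise reported by CNG channel membrane potential dye signal; 0% = forskolin plus galanin with DMSO and 100% = forskolin alone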
PG9 binder: PG9 antibody binding by small molecule | TR-FRET gp120-PG9 antibody binding | inhibition, % at 6.7 µM | 360,000 tested, 0.43% active | AID 624416; in the data active = inhibition above about 8.5%
NR2E3 ag-1: agonists of human NR2E3 nuclear receptor | Q9Y5X4 | CHO-S Gal4-NCOR/VP16-NR2E3 two-hybrid, luciferase | inhibition of corepressor binding, % at 3.98 µM | 360,000 tested, 0.35% active;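 active = inhibition above the mean of all tested compounds plus 3 SD, cut at about 70% in these data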;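 also: 0% = DMSO with NR2E3 transfected cells and 100% = cells lacking NR2E3 construct; higher means lower luciferase signal from less NR2E3 corepressor binding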
NR2E3 ag-2: NR2E3 (human) agonism. Q9Y5X4. GST-NR2E3/biotin-RetCOR TR-FRET, 1536-well. inhibition of corepressor binding, % at 4.78 µM. 320,000 tested, 0.12% active;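 active = percent inhibition above the cutoff of mean plus 3 SD of all tested compounds, set per screening campaign, cut at about 20% in these data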;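 also: 0% = DMSO wells and 100% = biotin wells as full block of FRET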
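Material – GST-tagged NR2E3 plus biotinylated RetCOR corepressor · Quantity – NR2E3 fusion 1.35 nM · Times – 5 h incubation at 4 °C · Medium – pH 7.5 Tris-based buffer · Technique – TR-FRET, Eu(K)-anti-GST donor, streptavidin-D2 acceptor, ex 340, em 617/671 nm · Benchmarks – high control biotin, low control 0.6% DMSO · Format – 1536-well plates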
Rev-erbA mod: Rev-erb alpha (human) modulation; Rev-erbα–FITC-DNA binding, fluorescence polarization, 90 min; AID 1259318; P20393; 370,000 tested, 0.79% active; activity, % at 10 µM;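 active = activity above about 14%, limit read from the data; passing the limit was not always enough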;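 also: 0% = DMSO wells with 35 nM protein and 100% = DMSO wells with 750 nM protein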
Target sequence (P20393 whole entry, looked up): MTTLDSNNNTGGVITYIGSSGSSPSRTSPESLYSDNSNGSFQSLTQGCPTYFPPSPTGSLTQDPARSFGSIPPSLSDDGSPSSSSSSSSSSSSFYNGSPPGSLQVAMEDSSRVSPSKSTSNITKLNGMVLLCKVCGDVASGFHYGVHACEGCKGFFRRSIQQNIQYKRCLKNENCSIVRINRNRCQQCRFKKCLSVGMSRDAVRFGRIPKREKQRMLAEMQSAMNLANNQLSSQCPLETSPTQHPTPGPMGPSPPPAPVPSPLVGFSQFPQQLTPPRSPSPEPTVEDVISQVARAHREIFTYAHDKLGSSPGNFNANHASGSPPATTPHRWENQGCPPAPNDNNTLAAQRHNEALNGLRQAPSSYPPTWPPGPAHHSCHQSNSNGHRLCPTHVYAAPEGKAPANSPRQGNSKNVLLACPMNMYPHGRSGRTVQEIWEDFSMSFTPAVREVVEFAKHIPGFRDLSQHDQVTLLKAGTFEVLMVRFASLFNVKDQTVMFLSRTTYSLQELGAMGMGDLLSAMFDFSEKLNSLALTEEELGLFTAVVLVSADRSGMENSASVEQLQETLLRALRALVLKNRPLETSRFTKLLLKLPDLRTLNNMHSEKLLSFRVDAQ
Starred values were filed as active, the others as inactive; nt = not tested or not shown; ! = not active in a repeat.

SMILES | GalR3 antagonist | PG9 binder | NR2E3 ag-1 | NR2E3 ag-2 | Rev-erbA mod
CCOc1cnn(-c2cc(Oc3ccc(C)cc3)ncn2)c(=O)c1Cl | 1 | 0 | -10 | 0 | 10
COC(=O)c1c(C)oc2ccc(N(C(=O)c3ccncc3)S(=O)(=O)c3ccccc3)cc12 | -3 | -3 | 70* | -1 | 4
COc1ccc(CNC(=O)c2cc3c(C)nc4ccccc4c3o2)c(OC)c1 | nt | nt | 99* | 0 | nt
Cn1nc(C(F)(F)F)c(/C=N/OC(=O)c2ccccc2Cl)c1SCc1ccccc1Cl | -5 | 0 | 73* | -1 | 3
C=CCN1C(C(=O)OC)CN(Cc2cn(Cc3ccc(C)cc3)nn2)CCS1(=O)=O (centres undefined) | nt | nt | nt | nt | -7
CN1C(=O)C[C@@](C#N)(C(=O)NCc2ccccc2)[C@H]1c1ccccc1 | nt | nt | nt | nt | -4
Cc1ccc(Cc2c(-c3ccco3)nc3c(C)cc(Br)cn23)cc1 | 34* | 1 | -58 | nt | -12
CCCCN1/C(=C/c2ccc3ccccc3[n+]2CC)Sc2ccccc21 | nt | nt | 80* | nt | nt
O=C1CC(N2CCCN(Cc3ccccc3)CC2)=NC(=O)N1c1ccc(Br)cc1 | nt | nt | nt | nt | 0
Cc1cccc(C)c1NC(=O)COn1nnc2ccc(C(F)(F)F)cc21 | -2 | 0 | 2 | 2 | 4
COc1ccc(C(=O)C(C)OC(=O)c2cccc(S(=O)(=O)Nc3cc(Cl)c(OC)cc3OC)c2)cc1 (centres undefined) | nt | nt | 80* | -6 | nt
COC(=O)[C@]12C[C@H](CC(=O)NCc3cccc4ccccc34)C(=O)N(CCc3ccc(OC)c(OC)c3)C1=C[C@H](COCc1ccccc1)O[C@@H]2C | nt | nt | nt | nt | -2
CCOc1ccc(-n2c(-c3ccc(Br)cc3)c[n+]3c2CCCCC3)cc1 | 18* | 1 | -4 | 3 | 0
COc1ccc(CN(CCN2CCOCC2)C(=O)c2ccccc2C)cc1OC | nt | nt | nt | nt | 5
CCOc1c(N2CCOCC2)cnn(C)c1=O | nt | nt | nt | nt | 1
COC(=O)c1nn(-c2cccc(C(F)(F)F)c2)c(=O)cc1Sc1ccccn1 | -3 | 8.7* | -3 | 1 | -1
Nc1ncnc2c1ncn2C1C=C(CO)C(O)C1O (centres undefined) | nt | nt | 74* | nt | nt
O=C(NCC1CCN(Cc2ccccc2F)CC1)C1CCCN(c2ncnc3c2nc2n3CCCCC2)C1 (centres undefined) | 15* | -2 | -7 | 0 | 0
CN(CCO)c1ccc2c(c1)Oc1ccccc1CN(Cc1cn(Cc3ccc(C(F)(F)F)cc3)nn1)S2(=O)=O | nt | nt | nt | nt | -3
Cc1nc(SCC(=O)Nc2sccc2C(N)=O)c2c(C)c(C)sc2n1 | -4 | -1 | 31 | nt | -5
COc1ccc(C(=O)Nc2ccc(-c3ccc(C)o3)cc2)cc1S(=O)(=O)N1CCOCC1 | 94* | 0 | -10 | -1 | 1
CN(C)CC(=O)N[C@H]1C[C@@H]2O[C@@H](CO)CC[C@@H]2O[C@@H]1CCc1ccc(-c2ccc(F)cc2)cc1 | nt | nt | nt | nt | -2
Cc1cc(C2=NNC(=NC3CC3)SC2)c(C)n1-c1ccccc1 | -5 | -2 | 80* | nt | -5
O=C1c2cccc3c([N+](=O)[O-])ccc(c23)C(=O)N1Cc1cccnc1 | 30* | -3 | -14 | nt | -1
Cc1ccc(Nc2cc(C)nn2-c2nc(C)cc(C)n2)cc1 | -8 | 1 | 94* | 0 | -5
SMILES | GalR3 antagonist | PG9 binder | NR2E3 ag-1 | NR2E3 ag-2 | Rev-erbA mod
COc1ccc([C@H]2CC(=O)C=C(c3ccnc4ccc(Cl)cc34)C2)cc1 | 7 | -4 | 89* | 2 | -2
CC1CC(C)C[N+](=C2C=C(N3CCCC3)CC(C)(C)C2)C1 (centres undefined) | 28* | -1 | 13 | nt | -5
CN[C@@H]1C(OC2[C@H](O[C@H]3[C@H](O)[C@@H](O)[C@H](N=C(N)N)[C@@H](O)[C@@H]3N=C(N)N)O[C@H](C)[C@]2(O)CO)O[C@@H](CO)C(O)C1O (some centres undefined) | nt | nt | nt | nt | -2
COC(=O)c1cc(-c2ccc(OC)c(OC)c2)c(=O)n2c1CCC2 | nt | nt | nt | nt | 8
O=C(COC(=O)[C@H](Cc1ccccc1)NC(=O)c1ccco1)Nc1ccccc1 | 5 | 1 | -16 | nt | 2
Cc1cc(NS(=O)(=O)c2ccc(NC(=O)CSc3nc4sc(C)c(C)c4c(=O)n3Cc3ccco3)cc2)nc(C)n1 | nt | nt | nt | nt | -3
CC(C)[C@H](NC(=O)c1ccccc1)C(=O)N1CCC[C@H]1C(=O)NCc1ccccc1 | -8 | 1 | nt | nt | 2
Cc1ccc(C(=O)N2CCC(Oc3cccnc3)CC2)cc1 | nt | nt | nt | nt | 0
Cc1cc(C(C#N)c2ccc(Cl)cc2)c(Cl)cc1NC(=O)c1cc(I)cc(I)c1O (centres undefined) | -1 | -2 | 101* | 0 | 9
CC1(C)CC(N2CCCC2)=CC(=[N+]2CCCCCC2)C1 | 55* | -2 | 0 | 4 | -3
CCCC(CCC)=NNc1ccc(S(=O)(=O)Nc2ccccc2OC)cc1[N+](=O)[O-] | 0 | 0 | 2 | -3 | 0
Cc1nc2ccccc2c2oc(C(=O)NCC3COc4ccccc4O3)cc12 (centres undefined) | 2 | 0 | 79* | 1 | -1
O=C(Nc1ccccc1-c1nc2ccccc2s1)c1cccnc1Cl | -8 | 11* | -15 | 2 | 24
C=C1CCC2C(C)(C)CCC[C@]2(C)[C@H]1CC1=C(O)C(=O)C(CO)=CC1=O (some centres undefined) | nt | nt | nt | nt | -9
Cc1ccc(Cl)cc1NC1=C/C(=N\S(=O)(=O)c2cccs2)c2ccccc2C1=O | -6 | -2 | 79*! | 9 | 3
C=C(C)[C@H]1CC=C(C(=O)O)CC1 | nt | nt | nt | nt | 0
O=C(Nc1cccc(Cl)c1)Nc1nnc(-c2ccncc2)s1 | -8 | 0 | 89* | 0 | -22
C[C@H](Cc1ccccc1)Nc1ncnc2c1ncn2[C@@H]1O[C@H](CO)[C@@H](O)[C@H]1O | nt | 0 | -28 | 3 | 1
CCOC(=O)N1CCC(NC(=O)CCC(=O)N2CCOc3ccccc32)CC1 | 1 | 15* | -1 | 2 | -8
Cc1[nH]nc(SCC(=O)N2CCCC2)c1[N+](=O)[O-] | 4 | -1 | -54 | 2 | 1
COc1ccccc1NC(=O)COC(=O)c1ccc([N+](=O)[O-])s1 | 13* | -1 | 1 | -3 | 4
CN1C2CC(OC(=O)[C@H](CO)c3ccccc3)C[C@H]1[C@H]1OC21 (some centres undefined) | nt | nt | nt | nt | -8
C=CCOc1cccc(C2/C(=C(\O)c3ccc4c(c3)OCCO4)C(=O)C(=O)N2Cc2cccnc2)c1 (centres undefined) | -6 | 14* | -8 | 10 | 2
Cc1ccc(NC2=C/C(=N\S(=O)(=O)c3cccs3)c3ccccc3C2=O)c(C)c1 | nt | nt | 108* | 7 | nt
Cc1ccc(Nc2cc(C)nn2-c2nc(C)cc(=O)[nH]2)cc1 | nt | nt | 109* | -5 | nt
